Experimental findings from ChEMBL document CHEMBL1629663, “Postantibiotic effects of telavancin against 16 gram-positive organisms” (Antimicrob Agents Chemother, 2009) are described below.

The subject of test [1] is Streptococcus pyogenes. Briefly: Antimicrobial activity against Streptococcus pyogenes HMC 414 assessed as time required to induce sub-MIC effect at 0.4 times MIC exposed for 2 hrs by plate counting method. Type of test: functional. In short, it runs like this: (§1)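 Unexposed Mueller-Hinton broth cultures (about 5 × 10^6 CFU/ml, 35°C) were handled as in the PA-SME set but without the 10× MIC pre-exposure. They were diluted 1:1,000, then given telavancin at final 0.2, 0.3 or 0.4× MIC, with a drug-free control. Viable counts were taken every 2 h until McFarland no. 1 turbidity. Effect duration comes from log10 CFU/ml-time plots; two separate experiments with new inocula.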

In test [2] the test system is Enterococcus faecalis. Kind of test: Antimicrobial activity against Enterococcus faecalis ATCC 29212 assessed as time required to induce sub-MIC effect at 0.4 times MIC exposed for 2 hrs by plate counting method. The class given is functional. A digest of the protocol: as §1
The test system of test [3] is Enterococcus faecalis. Kind of test: Antimicrobial activity against Enterococcus faecalis HMC 571 assessed as time required to induce sub-MIC effect at 0.4 times MIC exposed for 2 hrs by plate counting method. The class given is functional. In short, it runs like this:
as §1

The test system of test [4] is Staphylococcus aureus. Kind of test: Antimicrobial activity against vancomycin-susceptible-, methicillin-resistant Staphylococcus aureus ATCC 33591 assessed as time required to induce post antibiotic sub-MIC effect at 0.4 times MIC […] by plate counting method. Type of test: functional. In short, it runs like this:
(§2)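 After 1 h preexposure to 10× MIC at 35°C and 1:1,000 dilution, cultures were split, and drug was re-added to final 0.2, 0.3 or 0.4× MIC, with a drug-free tube. Viable counts were taken every 2 h until McFarland 1 turbidity. Duration was derived from log10 CFU/ml versus time curves. Two experiments were run, each with a new inoculum.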

Test [5] concerns Staphylococcus aureus. Briefly: Antimicrobial activity against vancomycin-susceptible-, methicillin-resistant Staphylococcus aureus 1130 assessed as time required to induce post antibiotic sub-MIC effect at 0.4 times MIC […] by plate counting method. The class given is functional. In short, it runs like this: as §2
In test [6] the test system is Staphylococcus aureus. Briefly: Antimicrobial activity against vancomycin-intermediate-, methicillin-resistant Staphylococcus aureus 1287 assessed as time required to induce post antibiotic sub-MIC effect at 0.4 times MIC […] by plate counting method. The class given is functional. A digest of the protocol: (§3)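 PAE was first induced with 10× MIC for 1 h at 35°C (inoculum about 5 × 10^6 CFU/ml, Mueller-Hinton broth) and ended by 1:1,000 dilution. Cultures were then split and given 0.2, 0.3 or 0.4× MIC, with one tube left without drug. Viable counts were taken before exposure, after dilution, then every 2 h until McFarland no. 1 turbidity. Two separate experiments, each with a new inoculum.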

Test [7] concerns Staphylococcus aureus. Briefly: Antimicrobial activity against vancomycin-resistant-, methicillin-resistant Staphylococcus aureus 510 assessed as time required to induce post antibiotic sub-MIC effect at 0.4 times MIC […] by plate counting method. Type of test: functional. In short, it runs like this:
as §2

Test [8] concerns Streptococcus pyogenes. Briefly: Antimicrobial activity against Streptococcus pyogenes HMC 414 assessed as time required to induce post antibiotic sub-MIC effect at 0.4 times MIC […] by plate counting method. Type of test: functional. A digest of the protocol: (§4)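 Mueller-Hinton broth cultures of about 5 × 10^6 CFU/ml were pre-exposed to telavancin at 10× MIC for 1 h at 35°C, then diluted 1:1,000. Telavancin was re-added to final 0.2, 0.3 or 0.4× MIC, alongside a drug-free tube. Viable counts were taken before exposure, after dilution, then every 2 h until McFarland no. 1 turbidity. Duration comes from log10 CFU/ml-versus-time plots; two separate experiments with fresh inocula.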

For test [9], the system named is Enterococcus faecalis. Briefly: Antimicrobial activity against Enterococcus faecalis ATCC 29212 assessed as post-antibiotic effect at 10 times MIC pre-exposed to Telavancin for 1 hr by plate counting method. Type of test: functional. A digest of the protocol: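 Organisms were suspended in Mueller-Hinton broth from overnight blood agar colonies at about 5 × 10^6 CFU/ml. Cultures were exposed to telavancin at 10× MIC for 1 h at 35°C in a shaking water bath, then diluted 1:1,000 to remove the drug, with an untreated growth control. Viable counts were taken before exposure, at 0 h, then every 2 h until McFarland no. 1 turbidity. PAE = T − C, the time to a 1 log10 rise. Two experiments.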

Test [10] relates to Streptococcus pyogenes. Kind of test: Antimicrobial activity against Streptococcus pyogenes HMC 414 assessed as time required to induce sub-MIC effect at 0.2 times MIC exposed for 2 hrs by plate counting method. The class given is functional. In short, it runs like this: as §1
Test [11] deals with Enterococcus faecalis. Kind of test: Antimicrobial activity against Enterococcus faecalis HMC 571 assessed as time required to induce sub-MIC effect at 0.2 times MIC exposed for 2 hrs by plate counting method. The class given is functional. A digest of the protocol: as §1
Test [12] relates to Staphylococcus aureus. Briefly: Antimicrobial activity against vancomycin-susceptible-, methicillin-resistant Staphylococcus aureus 1306 assessed as time required to induce post antibiotic sub-MIC effect at 0.2 times MIC pre-exposed to Telavancin […] by plate counting method. Type of test: functional. In short, it runs like this: as §2
The test system of test [13] is Staphylococcus aureus. Kind of test: Antimicrobial activity against vancomycin-intermediate-, methicillin-resistant Staphylococcus aureus 770 assessed as time required to induce post antibiotic sub-MIC effect at 0.2 times MIC pre-exposed to Telavancin […] by plate counting method. The class given is functional. A digest of the protocol:
as §3

Test [14] concerns Streptococcus pyogenes. Briefly: Antimicrobial activity against Streptococcus pyogenes HMC 414 assessed as time required to induce post antibiotic sub-MIC effect at 0.2 times MIC pre-exposed to Telavancin for 2 hrs by plate counting method. Type of test: functional. Particulars: in the assay text read “for 1 hr” for “for 2 hrs”. A digest of the protocol: as §4
The subject of test [15] is Staphylococcus aureus. Kind of test: Antimicrobial activity against vancomycin-intermediate-, methicillin-resistant Staphylococcus aureus 1287 assessed as time required to induce sub-MIC effect at 0.3 times MIC […] by plate counting method. Type of test: functional. A digest of the protocol:
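SME, viable plate count method: no prior drug exposure. About 5 × 10^6 CFU/ml in Mueller-Hinton broth at 35°C received 0.2, 0.3 or 0.4× MIC, alongside a drug-free tube. Counts were taken at the start, then every 2 h until McFarland no. 1 turbidity, as log10 CFU/ml against time. Two separate experiments, each with a new inoculum.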

Test [16] has as its system Streptococcus pyogenes. Briefly: Antimicrobial activity against Streptococcus pyogenes HMC 414 assessed as time required to induce sub-MIC effect at 0.3 times MIC exposed for 2 hrs by plate counting method. The class given is functional. In short, it runs like this: as §1
The test system of test [17] is Enterococcus faecalis. Briefly: Antimicrobial activity against Enterococcus faecalis ATCC 29212 assessed as time required to induce sub-MIC effect at 0.3 times MIC exposed for 2 hrs by plate counting method. The class given is functional. A digest of the protocol:
as §1

For test [18], the system named is Staphylococcus aureus. Kind of test: Antimicrobial activity against vancomycin-susceptible-, methicillin-resistant Staphylococcus aureus 1130 assessed as time required to induce sub-MIC effect at 0.4 times MIC exposed for 2 hrs by plate counting method. Type of test: functional. A digest of the protocol: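 Sub-MIC effect: cultures not preexposed to drug were diluted and handled as in the PA-SME procedure in Mueller-Hinton broth with final 0.2, 0.3 or 0.4× MIC, plus a drug-free control. Viable plate counts were taken every 2 h until McFarland 1 turbidity. Duration was derived from growth curves. Two experiments were run, each with a new inoculum.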

Test [19] has as its system Staphylococcus aureus. Kind of test: Antimicrobial activity against vancomycin-resistant-, methicillin-resistant Staphylococcus aureus 510 assessed as time required to induce post antibiotic sub-MIC effect at 0.2 times MIC pre-exposed to Telavancin for 1 hr by plate counting method.

In the case of `CCCCCCCCCCNCCN[C@@]1(C)C[C@H](O[C@H]2[C@H](Oc3c4cc5cc3Oc3ccc(cc3Cl)[C@@H](O)[C@@H](NC(=O)[C@@H](CC(C)C)NC)C(=O)N[C@@H](CC(N)=O)C(=O)N[C@H]5C(=O)N[C@H]3C(=O)N[C@H](C(=O)N[C@H](C(=O)O)c5cc(O)c(CNCP(=O)(O)O)c(O)c5-c5cc3ccc5O)[C@H](O)c3ccc(c(Cl)c3)O4)O[C@H](CO)[C@@H](O)[C@@H]2O)O[C@@H](C)[C@H]1O` [TELAVANCIN], the PAE with Streptococcus pyogenes [1] was 0.4 h; with Enterococcus faecalis [2], 3.6 h; in the test with Enterococcus faecalis [3] it was 9.6 h; in the test on Staphylococcus aureus [4] it was greater than 10 h; with Staphylococcus aureus [5] it was greater than 10 h; in the test on Staphylococcus aureus [6] it was greater than 10 h. The PAE is 8.1 h in the test with Staphylococcus aureus [7]; greater than 10.7 h with Streptococcus pyogenes [8]; 0.3 h with Enterococcus faecalis [9]; 0 h with Streptococcus pyogenes [10]; 0.1 h in the test on Enterococcus faecalis [11]; 2.9 h with Staphylococcus aureus [12]. Moreover, the PAE in the test with Staphylococcus aureus [13] came out at 3.8 h; in the test on Streptococcus pyogenes [14], 8.7 h; in the test on Staphylococcus aureus [15], 0.4 h; in the test with Streptococcus pyogenes [16] it was 0 h; in the test with Enterococcus faecalis [17], 2 h; in the test on Staphylococcus aureus [18], 6.5 h. Also, in the test on Staphylococcus aureus [19], the PAE came to 5.6 h.
